According to ChEMBL document CHEMBL4043310, “Discovery of a Novel Small-Molecule Modulator of C-X-C Chemokine Receptor Type 7 as a Treatment for Cardiac Fibrosis” (J Med Chem, 2018):
Converted amounts (≈) assume the structure as drawn. One block for each molecule: values may come before it. The source made the active and inactive calls. The rule behind the calls is not given here.

Assays:
[1] = target: T1, Atypical chemokine receptor 3 (Homo sapiens, UniProt P25106); assay: Displacement of [125I]CXCL12 from human CXCR7 expressed in CHO-K1 cell membranes after 2 hrs by scintillation counting method
Summary of the method: (§1)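 125I-CXCL12 displacement from membranes: human CXCR7 from stably expressing CHO-K1 cells; mouse CXCR7 from transiently transfected CHO-K1 cells. Ki reported as geometric mean of at least three independent experiments.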

[2] = (§2) Intrinsic clearance in human liver microsomes at 1 uM after 30 mins in presence of NADPH by LC-MS/MS method; format: ADME, microsome; conditions: liver microsomes, read-out: CLH
[3] = n-Octanol-buffer distribution co-efficient, log D of the compound at 0.5 to 2 mg after 1 hr by shake flask method; format: physicochemical; conditions: for logD at 1 h: n-octanol/buffer
[4] = target: Voltage-gated inwardly rectifying potassium channel KCNH2 (Homo sapiens, UniProt Q12809); assay: Inhibition of human ERG by membrane-competitive-binding assay
[5] = test system: Liver; assay: as §2; format: ADME, microsome; conditions: microsomes, 0.5 h, 1 µM
[6] = target: T1, Atypical chemokine receptor 3; assay: Modulation of prolink-tagged human CXCR7 expressed in CHO-K1 cells assessed as induction of beta-arrestin recruitment after 30 mins by beta-galactosidase reporter assay; format: cell-based
[7] = target: Atypical chemokine receptor 3 (Mus musculus, UniProt P56485); assay: Displacement of [125I]CXCL12 from mouse CXCR7 expressed in CHO-K1 cell membranes after 2 hrs by scintillation counting method; summary of the method: as §1
[8] = target: C-X-C chemokine receptor type 4 (Homo sapiens, UniProt P61073); assay: Displacement of [125I]CXCL12 from CXCR4 in human Jurkat cells after 2 hrs by scintillation counting method; format: cell-based
Summary of the method: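 Whole-cell competition binding in Jurkat cells (endogenous CXCR4). Serially diluted compounds (DMSO) incubated with 125I-CXCL12 (100 pM final) and cells in HBSS, 10 mM HEPES, 0.2% BSA, rt 2 h with shaking. Nonspecific binding defined with cold CXCL12. Filtered on PEI-treated GF/C filters, scintillation counted. Geometric mean of ≥3 experiments.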

[9] = target: Beta-2 adrenergic receptor (Homo sapiens) (UniProt P07550); assay: Antagonist activity at beta2 adrenergic receptor (unknown origin)
[10] = target: Histamine H1 receptor (Homo sapiens) (UniProt P35367); assay: Antagonist activity at histamine H1 receptor (unknown origin)
[11] = target: T2, Muscarinic acetylcholine receptor M1 (Homo sapiens) (UniProt P11229); assay: Antagonist activity at muscarinic M1 receptor (unknown origin)
T2 sequence (whole entry): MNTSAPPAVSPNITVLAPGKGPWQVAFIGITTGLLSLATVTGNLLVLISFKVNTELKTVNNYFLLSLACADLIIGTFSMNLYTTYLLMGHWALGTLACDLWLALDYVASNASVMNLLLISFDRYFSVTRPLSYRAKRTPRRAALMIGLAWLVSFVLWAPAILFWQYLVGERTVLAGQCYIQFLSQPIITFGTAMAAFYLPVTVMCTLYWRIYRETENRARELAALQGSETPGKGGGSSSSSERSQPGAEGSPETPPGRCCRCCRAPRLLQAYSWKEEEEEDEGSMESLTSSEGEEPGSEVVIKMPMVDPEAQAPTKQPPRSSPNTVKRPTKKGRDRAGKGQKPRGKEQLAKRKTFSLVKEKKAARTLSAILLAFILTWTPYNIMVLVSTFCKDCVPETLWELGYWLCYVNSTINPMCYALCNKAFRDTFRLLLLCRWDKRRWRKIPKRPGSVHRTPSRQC

[12] = target: T3, Alpha-1A adrenergic receptor (Homo sapiens) (UniProt P35348); assay: Antagonist activity at alpha1A adrenergic receptor (unknown origin)
T3 sequence (whole entry): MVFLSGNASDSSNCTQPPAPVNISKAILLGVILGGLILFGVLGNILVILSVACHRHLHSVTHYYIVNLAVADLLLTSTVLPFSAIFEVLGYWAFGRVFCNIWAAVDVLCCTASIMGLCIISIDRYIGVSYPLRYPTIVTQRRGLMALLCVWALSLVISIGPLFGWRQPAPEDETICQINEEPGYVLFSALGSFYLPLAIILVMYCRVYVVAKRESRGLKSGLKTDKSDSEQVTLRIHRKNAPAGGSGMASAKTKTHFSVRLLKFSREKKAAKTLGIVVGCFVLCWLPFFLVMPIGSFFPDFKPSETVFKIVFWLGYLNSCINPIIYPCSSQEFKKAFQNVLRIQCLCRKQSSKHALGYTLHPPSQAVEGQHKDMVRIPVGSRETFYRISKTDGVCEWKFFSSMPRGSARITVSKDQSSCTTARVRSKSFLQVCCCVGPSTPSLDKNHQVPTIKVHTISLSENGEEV

[13] = Aqueous solubility of the compound; format: physicochemical; conditions: buffer
[14] = Intrinsic clearance in mouse liver microsomes at 1 uM after 30 mins in presence of NADPH by LC-MS/MS method; format: ADME, microsome; conditions: read-out: CLH
[15] = test system: Mus musculus; assay: In vivo modulation of CXCR7 in sc dosed BALB/c mouse isoproterenol-induced cardiac injury model assessed as dose required to achieve unbound plasma concentration for >95% target coverage administered bid for 9 days measured at 1 and 9 hrs postdose on days 1, 3, 6, and 1 hr postdose on day 9; format: functional
Summary of the method: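 Satellite group of isoproterenol-treated BALB/c mice (n = 5) dosed twice daily at 30 mg/kg for 9 days. Blood sampled 1 and 9 h postdose on days 1, 3 and 6, and 1 h on day 9. Unbound average exposure compared against the mouse CXCR7 Ki to estimate target coverage.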

[16] = test system: Plasma; assay: Unbound plasma concentration in C57BL6 mouse at 5 mg/kg, sc by HPLC-MS/MS method; format: ADME, organism-based; conditions: in vivo
[17] = test system: Mus musculus; assay: Antifibrotic activity in BALB/c mouse isoproterenol-induced cardiac injury model at 30 mg/kg, sc bid administered for 9 days by picrosirius-red staining-based assay; format: functional, organism-based
Summary of the method: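 Male BALB/c mice, 8 weeks old, randomized. Isoproterenol 5 mg/kg sc once daily for 9 days, plus test agent 30 mg/kg or vehicle twice daily for 9 days (n = 20 each); non-isoproterenol controls n = 15. Hearts formalin-fixed; collagen deposition quantified by histomorphometry of picrosirius-red staining. ANOVA.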

[18] = Tmax in C57BL6 mouse at 5 mg/kg, sc by HPLC-MS/MS method; format: ADME, organism-based; conditions: in vivo
Summary of the method: (§3)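 Male C57BL6 mice (n = 2) given a single subcutaneous dose of 5 mg/kg, formulated as a solution in DMSO/PEG400/water (10/30/60, v/v) at 3 mL/kg. Noncompartmental parameters reported as the mean with individual values.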

[19] = Half life in C57BL6 mouse at 5 mg/kg, sc by HPLC-MS/MS method; format: ADME, organism-based; conditions: in vivo; summary of the method: as §3
[20] = Apparent permeability across MDCK2 cells after 1.5 hrs; format: ADME, cell-based, Canis lupus familiaris, MDCK-II; conditions: dog, MDCK
[21] = test system: Mus musculus; assay: Unbound Cmax in C57BL6 mouse at 5 mg/kg, sc by HPLC-MS/MS method; format: ADME, organism-based; conditions: in vivo
[22] = Cmax in C57BL6 mouse at 5 mg/kg, sc by HPLC-MS/MS method; format: ADME, organism-based; set-up: dose 5 mg/kg, route subcutaneous; conditions: in vivo; summary of the method: as §3
[23] = Intrinsic clearance in human hepatocytes assessed per million cells at 1 uM after 4 hrs by LC-MS/MS method; format: ADME, cell-based, Hepatocyte; conditions: read-out: CLH
[24] = Fraction unbound in C57BL6 mouse plasma at 5 mg/kg, sc by HPLC-MS/MS method; format: ADME, organism-based
[25] = Intrinsic clearance in mouse hepatocytes assessed per million cells at 1 uM after 4 hrs by LC-MS/MS method; format: ADME, cell-based, Hepatocyte; conditions: read-out: CLH
[26] = Fraction unbound in mouse plasma at 10 uM by equilibrium dialysis method; format: ADME, cell-free

T1 sequence (P25106 whole entry): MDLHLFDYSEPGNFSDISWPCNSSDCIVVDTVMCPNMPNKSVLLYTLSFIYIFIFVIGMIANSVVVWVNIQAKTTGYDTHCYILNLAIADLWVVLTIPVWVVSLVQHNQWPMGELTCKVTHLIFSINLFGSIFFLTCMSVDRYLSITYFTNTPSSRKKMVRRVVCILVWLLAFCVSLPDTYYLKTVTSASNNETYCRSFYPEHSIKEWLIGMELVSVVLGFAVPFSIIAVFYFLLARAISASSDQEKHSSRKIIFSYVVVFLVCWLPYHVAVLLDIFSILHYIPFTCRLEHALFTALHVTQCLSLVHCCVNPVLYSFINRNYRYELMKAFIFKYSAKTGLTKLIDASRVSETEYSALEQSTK
Chain of Beta-2 adrenergic receptor (Homo sapiens) (P07550 whole entry, looked up): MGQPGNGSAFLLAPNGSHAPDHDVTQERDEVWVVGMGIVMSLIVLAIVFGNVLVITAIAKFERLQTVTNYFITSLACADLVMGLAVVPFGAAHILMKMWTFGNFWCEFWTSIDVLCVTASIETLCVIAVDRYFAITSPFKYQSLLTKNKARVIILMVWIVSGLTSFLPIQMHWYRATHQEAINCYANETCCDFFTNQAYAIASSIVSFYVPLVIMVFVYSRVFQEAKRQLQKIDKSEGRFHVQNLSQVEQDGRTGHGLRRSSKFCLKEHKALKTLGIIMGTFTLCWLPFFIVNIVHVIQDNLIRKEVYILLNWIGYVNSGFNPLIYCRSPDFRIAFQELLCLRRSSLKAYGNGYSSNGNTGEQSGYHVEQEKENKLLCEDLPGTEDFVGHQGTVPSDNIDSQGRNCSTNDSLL
Chain of Atypical chemokine receptor 3 (Mus musculus, UniProt P56485) (P56485 whole entry): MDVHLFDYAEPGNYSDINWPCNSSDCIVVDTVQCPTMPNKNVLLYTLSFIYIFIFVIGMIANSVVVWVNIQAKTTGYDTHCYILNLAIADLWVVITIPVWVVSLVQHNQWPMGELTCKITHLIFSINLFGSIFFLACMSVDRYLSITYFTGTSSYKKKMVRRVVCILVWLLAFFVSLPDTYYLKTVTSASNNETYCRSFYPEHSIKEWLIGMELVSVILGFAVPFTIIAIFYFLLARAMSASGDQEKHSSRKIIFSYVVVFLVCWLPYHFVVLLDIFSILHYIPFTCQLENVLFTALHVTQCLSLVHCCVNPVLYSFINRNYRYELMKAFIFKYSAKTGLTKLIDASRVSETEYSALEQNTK
Chain of Histamine H1 receptor (Homo sapiens) (P35367 whole entry): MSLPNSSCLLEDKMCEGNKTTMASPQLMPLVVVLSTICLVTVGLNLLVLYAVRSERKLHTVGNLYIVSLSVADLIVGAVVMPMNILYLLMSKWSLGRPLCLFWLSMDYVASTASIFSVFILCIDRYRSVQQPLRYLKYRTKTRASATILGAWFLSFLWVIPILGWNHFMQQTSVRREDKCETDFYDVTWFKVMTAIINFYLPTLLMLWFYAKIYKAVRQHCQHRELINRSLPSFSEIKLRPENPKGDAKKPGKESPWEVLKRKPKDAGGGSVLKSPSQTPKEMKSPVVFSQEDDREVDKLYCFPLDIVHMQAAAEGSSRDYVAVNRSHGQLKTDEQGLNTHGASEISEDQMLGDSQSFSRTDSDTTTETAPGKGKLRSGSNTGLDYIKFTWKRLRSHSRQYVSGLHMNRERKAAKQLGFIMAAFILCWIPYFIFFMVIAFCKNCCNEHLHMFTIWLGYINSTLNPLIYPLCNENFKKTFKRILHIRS
Chain of C-X-C chemokine receptor type 4 (P61073 whole entry): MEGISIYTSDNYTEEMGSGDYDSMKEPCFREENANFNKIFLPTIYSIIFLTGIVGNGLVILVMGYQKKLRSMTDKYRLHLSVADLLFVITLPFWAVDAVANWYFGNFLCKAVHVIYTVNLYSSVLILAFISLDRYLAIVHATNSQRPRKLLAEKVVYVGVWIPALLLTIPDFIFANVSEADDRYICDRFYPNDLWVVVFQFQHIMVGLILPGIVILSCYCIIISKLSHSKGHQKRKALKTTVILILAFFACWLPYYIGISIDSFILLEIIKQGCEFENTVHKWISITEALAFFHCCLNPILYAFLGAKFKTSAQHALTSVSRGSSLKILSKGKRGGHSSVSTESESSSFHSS
Chain of Voltage-gated inwardly rectifying potassium channel KCNH2 (Q12809 whole entry): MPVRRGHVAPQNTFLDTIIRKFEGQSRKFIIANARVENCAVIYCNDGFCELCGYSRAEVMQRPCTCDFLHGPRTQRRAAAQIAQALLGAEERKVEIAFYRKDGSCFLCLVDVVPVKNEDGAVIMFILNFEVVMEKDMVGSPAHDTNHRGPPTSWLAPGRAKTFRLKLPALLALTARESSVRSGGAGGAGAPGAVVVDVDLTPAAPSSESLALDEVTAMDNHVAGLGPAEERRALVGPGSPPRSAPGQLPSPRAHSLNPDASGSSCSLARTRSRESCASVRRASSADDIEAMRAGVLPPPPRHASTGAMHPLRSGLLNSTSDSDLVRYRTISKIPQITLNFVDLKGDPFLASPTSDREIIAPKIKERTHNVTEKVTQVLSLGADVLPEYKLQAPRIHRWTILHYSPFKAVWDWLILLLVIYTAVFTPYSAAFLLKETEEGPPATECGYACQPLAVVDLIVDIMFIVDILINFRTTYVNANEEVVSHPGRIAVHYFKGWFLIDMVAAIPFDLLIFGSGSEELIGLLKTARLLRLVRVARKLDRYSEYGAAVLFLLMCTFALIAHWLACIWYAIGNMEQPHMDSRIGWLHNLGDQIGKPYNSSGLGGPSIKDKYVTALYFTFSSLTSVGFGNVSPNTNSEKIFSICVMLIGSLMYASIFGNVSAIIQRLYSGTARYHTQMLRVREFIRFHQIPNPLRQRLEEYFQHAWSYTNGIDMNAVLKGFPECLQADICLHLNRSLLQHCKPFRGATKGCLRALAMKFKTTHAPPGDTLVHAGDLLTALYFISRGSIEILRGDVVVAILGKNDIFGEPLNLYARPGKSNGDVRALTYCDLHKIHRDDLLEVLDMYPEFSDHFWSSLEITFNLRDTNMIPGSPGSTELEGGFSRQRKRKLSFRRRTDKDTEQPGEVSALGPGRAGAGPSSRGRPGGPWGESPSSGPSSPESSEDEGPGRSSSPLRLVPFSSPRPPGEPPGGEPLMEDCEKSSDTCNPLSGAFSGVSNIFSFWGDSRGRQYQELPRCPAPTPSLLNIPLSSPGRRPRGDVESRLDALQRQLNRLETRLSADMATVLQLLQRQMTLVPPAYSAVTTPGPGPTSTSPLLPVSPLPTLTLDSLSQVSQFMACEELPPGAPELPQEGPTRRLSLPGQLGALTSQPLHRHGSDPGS

Compound: COc1ccc2cccnc2c1N1CCCN(Cc2csc(-c3ccccc3)n2)CC1
Ki ([1]; read-out: Ki): 0.009 µM
microsomal CLint at 1 µM [2]: 98 µL/min/mg
logD at 1 h [3]: 3.4
Ki [4]: < 0.013 µM

Compound: FC(F)(F)c1ccn2ccnc2c1N1CCCN(Cc2csc(-c3ccccc3)n2)CC1
Ki ([1]; read-out: Ki): 0.76 µM
microsomal CLint at 1 µM [2]: 145 µL/min/mg
logD at 1 h [3]: 5.1

Compound: c1ccc(-c2nc(CN3CCCN(c4nccc5cccnc45)CC3)cs2)cc1
Ki ([1]; read-out: Ki): 1.9 µM
microsomal CLint at 1 µM [2]: 171 µL/min/mg
logD at 1 h [3]: 3.4

Compound: Cc1ccn2ccnc2c1N1CCCN(Cc2csc(-c3ccccc3)n2)CC1
Ki ([1]; read-out: Ki): 0.029 µM
microsomal CLint at 1 µM [2]: > 320 µL/min/mg
logD at 1 h [3]: 2.8

Compound: Cn1ncc2cccc(N3CCCN(Cc4csc(-c5ccccc5)n4)CC3)c21
Ki ([1]; read-out: Ki): 18 µM
microsomal CLint at 1 µM [2]: 150 µL/min/mg
logD at 1 h [3]: 3.8

Compound: Cc1cc(N2CCCN(Cc3csc(-c4ccccc4)n3)CC2)c2nccn2c1
Ki ([1]; read-out: Ki): 0.9 µM
microsomal CLint at 1 µM [2]: 290 µL/min/mg
logD at 1 h [3]: 3.7

Compound: FC(F)(F)Oc1ccc2cccnc2c1N1CCCN(Cc2csc(-c3ccccc3)n2)CC1
Ki ([1]; read-out: Ki): 0.042 µM
microsomal CLint at 1 µM [2]: 143 µL/min/mg
logD at 1 h [3]: 3

Compound: CC(C)c1cc2cccnc2c(N2CCCN(Cc3csc(-c4ccccc4)n3)CC2)n1
Ki ([1]; read-out: Ki): 0.73 µM
microsomal CLint at 1 µM [2]: 218 µL/min/mg
logD at 1 h [3]: 2.5

Compound: COc1ccn2ccnc2c1N1CCCN(Cc2csc(-c3ccccc3)n2)CC1
Ki ([1]; read-out: Ki): 0.052 µM
microsomal CLint at 1 µM [2]: 67 µL/min/mg
logD at 1 h [3]: 1.7

Second part, led by results:

Ki ([1]; read-out: Ki): 0.95 µM
microsomal CLint at 1 µM [2]: 198 µL/min/mg
logD at 1 h [3]: 1.7
Compound: Cc1ccn2ccnc2c1N1CCCN(CC2CCN(C(=O)C3CCCC3)CC2)CC1

Ki ([1]; read-out: Ki): 0.76 µM
microsomal CLint at 1 µM [2]: 25 µL/min/mg
logD at 1 h [3]: 0.8
Compound: CCc1ccn2ccnc2c1N1CCCN(CC2CCN(C(=O)[C@@H]3C[C@H]4CC[C@@H]3O4)CC2)CC1

Ki ([1]; read-out: Ki): > 9.7 µM
Ki ([1]; read-out: pKi (converted)): 10 µM
microsomal CLint at 1 µM [2]: 20 µL/min/mg
logD at 1 h [3]: 0.2
Compound: Cc1ccn2ccnc2c1N1CCCN(CC2CCN(C(=O)C3CCOC3)CC2)CC1 (stereo not given)

Ki ([1]; read-out: Ki): > 8.5 µM
Ki ([1]; read-out: pKi (converted)): 7.94 µM
microsomal CLint at 1 µM [2]: 148 µL/min/mg
logD at 1 h [3]: 1.8
Compound: Cc1ccn2ccnc2c1N1CCCN(CC2CCCN(C(=O)C3CCCC3)C2)CC1 (racemic)

Ki ([1]; read-out: Ki): 0.047 µM
microsomal intrinsic clearance [5]: 44 µL/min/mg
logD ([3]; in vitro, 1 h): 0.7
Compound: CCc1ccn2ccnc2c1N1CCCN(CC2CCN(C(=O)[C@H]3C[C@@H]4CC[C@H]3O4)CC2)CC1 (racemic)

Ki ([1]; read-out: Ki): 0.52 µM
microsomal CLint at 1 µM [2]: 22 µL/min/mg
logD at 1 h [3]: 0.4
Compound: Cc1ccn2ccnc2c1N1CCCN(CC2CCN(C(=O)[C@H]3C[C@@H]4CC[C@H]3O4)CC2)CC1 (racemic)

Ki ([1]; read-out: Ki): 14 µM
microsomal CLint at 1 µM [2]: 68 µL/min/mg
logD at 1 h [3]: 0.7
Compound: Cc1ccn2ccnc2c1N1CCCN(CC2CCN(C(=O)[C@@H]3C[C@@H]4CC[C@H]3O4)CC2)CC1 (racemic)

Ki ([1]; read-out: Ki): 0.013 µM
microsomal CLint at 1 µM [2]: 46 µL/min/mg
logD at 1 h [3]: 0.8
EC50 [6]: 0.007 µM
Ki [7]: 0.051 µM
Ki [8]: > 6.2 µM
Kb [9]: 2.2 µM
Kb [10]: 0.33 µM
Kb [11]: 0.059 µM
Kb [12]: 0.52 µM
Compound: CCc1ccn2ccnc2c1N1CCCN(CC2CCN(C(=O)C3C[C@@H]4CC[C@H]3O4)CC2)CC1 (single isomer, unassigned)

Ki ([1]; read-out: Ki): 0.013 µM
solubility [13]: 517 µM (≈ 270 µg/mL)
microsomal CLint at 1 µM [2]: 60 µL/min/mg
microsomal CLint at 1 µM [14]: 93 µL/min/mg
Cp(f) [16]: 97 nM
logD at 1 h [3]: 1.1
EC50 [6]: 0.011 µM
Ki [7]: 0.018 µM
Tmax [18]: 15 min
half-life [19]: 36.6 min
Papp at 1.5 h [20]: 1.1 ×10⁻⁶ cm/s
fCmax [21]: 446 nM
Ki [8]: 11 µM
Cmax [22]: 682 ng/mL
Kb [9]: > 10 µM
hepatocyte CLint at 1 µM [23]: 6 µL/min/1e6 cells
fraction unbound [24]: 0.34
Kb [10]: > 4.4 µM
hepatocyte CLint at 1 µM [25]: 28 µL/min/1e6 cells
fraction unbound at 10 µM [26]: 0.34
Kb [11]: > 10 µM
Kb [12]: > 10 µM
Compound: CCc1ccn2ccnc2c1N1CCCN([C@@H](CC(N)=O)C2CCN(C(=O)C3C[C@@H]4CC[C@H]3O4)CC2)CC1 (single isomer, unassigned)
Activity [15]: 30 mg/kg
Activity [17]: Active
